# According to ChEMBL document CHEMBL4765399, “Design, synthesis, and biological evaluation of 5-((8-methoxy-2-methylquinolin-4-yl)amino)-1H-indole-2-carbohydrazide derivatives as novel Nur77 modulators” (Eur J Med Chem, 2020):
# The source made the active and inactive calls. No cut-off for these calls is given here.
# Experiments:
# HepG2 [1] = test: Antitumor activity against human HepG2 cells xenografted in BALB/c mouse assessed as reduction in PCNA expression in tumor tissue at 10 to 20 mg/kg/day, ip for 15 days by immunocytochemistry staining; format: functional, organism-based; details: dose 10-20 mg/kg/day, time 15.0 day
# Summary of the method: (§1)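 HepG2 cells (5×10^6) injected subcutaneously into flanks of 4-week-old male Balb/c nude mice. At about 100 mm³, 15 mice were randomized to vehicle, 10 or 20 mg/kg i.p. once daily for 15 days. Tumors were then excised for immunostaining of paraffin sections (5 μm) or for western blot.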
# SMMC-7721 = test: Induction of endoplasmic reticulum stress in human SMMC-7721 cells assessed as increase in CHOP protein expression incubated for 12 hrs by Western blot analysis; format: functional, cell-based; details: dose 0.5-2 µM
# Summary of the method: (§2)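 HepG2, QGY-7703 and SMMC-7721 treated with graded concentrations for 12 h. Lysed in RIPA with inhibitors; 40-80 µg protein separated by SDS-PAGE, blotted to nitrocellulose, blocked 1 h in 5% milk, primary antibodies overnight (LC3, Beclin1, Bip, CHOP, TRB3), HRP secondaries, chemiluminescence.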
# QGY-7703 [2] = test: Antiproliferative activity against human QGY-7703 cells assessed as reduction in cell viability incubated for 48 hrs by MTT assay; format: functional, cell-based; details: QGY-7703, 48 h
# Summary of the method: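 MTT assay after 48 h exposure at six concentrations, range chosen by cytotoxicity. Inhibition = (ODcontrol − ODtest)/ODcontrol × 100%; IC50 is the concentration halving OD versus untreated cells. Means ± SD of three independent determinations. HepG2 and SMMC-7721 grown in DMEM, QGY-7703 and LO2 in RPMI 1640, with 10% FBS at 37 °C.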
# HepG2 [3] = test: Inhibition of colony formation in human HepG2 cells at 2 uM incubated for 24 hrs measured after cell culturing for 15 days in normal medium by crystal violet staining based assay; format: functional; details: time 16.0 day
# Summary of the method: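 500 HepG2, QGY-7703 or SMMC-7721 cells per well allowed to attach 24 h, exposed to DMSO or 2.0 µM for 24 h, then grown 15 days in plain medium. Colonies fixed 30 min in 4% paraformaldehyde, stained 15 min with 0.1% crystal violet, photographed and counted.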
# HepG2 [4] = test: Induction of apoptosis in human HepG2 cells assessed as increase in cleaved PARP level at 0.5 to 2 uM incubated for 12 hrs by Western blot analysis; format: functional, cell-based; details: dose 0.5-2 µM
# Summary of the method: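 HepG2 cells exposed 12 h to graded concentrations. RIPA lysates with protease/phosphatase inhibitors, 40–80 µg protein by SDS-PAGE onto nitrocellulose, probed for PARP cleavage, chemiluminescent detection.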
# Mus musculus = test: Induction of Nur77 expression in tumor tissue of BALB/c mouse xenografted with human HepG2 cells at 10 to 20 mg/kg/day, ip administered for 15 days by western blot analysis; details: dose 10-20 mg/kg/day, time 15.0 day
# HepG2 [5] = test: Upregulation of RARgamma expression in human HepG2 cells at 2 uM incubated for 2 to 12 hrs by Western blot analysis; format: functional, cell-based; details: time 2-12 hrs
# Summary of the method: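 HepG2 cells given 2.0 µM for the indicated times. RXRα, RARγ and Nur77 detected by western blot: RIPA lysis with protease and phosphatase inhibitors, 40-80 µg protein by SDS-PAGE, nitrocellulose, 5% milk block, primary antibody overnight, HRP secondary, chemiluminescence read-out.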
# HepG2 [6] = test: Induction of apoptosis in human HepG2 cells assessed as live cells at 1 uM incubated for 12 hrs by Annexin V-FITC/PI staining based flow cytometry (reference value: 94%); format: functional
# [7] = target: T1, Nuclear receptor subfamily 4immunitygroup A member 1 (Homo sapiens, UniProt P22736); test: Binding affinity to Nur77 ligand binding domain (unknown origin) at 10 uM by surface plasmon resonance analysis; details: filed as modulator
# T1 sequence (P22736 whole entry, the tested form may be a part): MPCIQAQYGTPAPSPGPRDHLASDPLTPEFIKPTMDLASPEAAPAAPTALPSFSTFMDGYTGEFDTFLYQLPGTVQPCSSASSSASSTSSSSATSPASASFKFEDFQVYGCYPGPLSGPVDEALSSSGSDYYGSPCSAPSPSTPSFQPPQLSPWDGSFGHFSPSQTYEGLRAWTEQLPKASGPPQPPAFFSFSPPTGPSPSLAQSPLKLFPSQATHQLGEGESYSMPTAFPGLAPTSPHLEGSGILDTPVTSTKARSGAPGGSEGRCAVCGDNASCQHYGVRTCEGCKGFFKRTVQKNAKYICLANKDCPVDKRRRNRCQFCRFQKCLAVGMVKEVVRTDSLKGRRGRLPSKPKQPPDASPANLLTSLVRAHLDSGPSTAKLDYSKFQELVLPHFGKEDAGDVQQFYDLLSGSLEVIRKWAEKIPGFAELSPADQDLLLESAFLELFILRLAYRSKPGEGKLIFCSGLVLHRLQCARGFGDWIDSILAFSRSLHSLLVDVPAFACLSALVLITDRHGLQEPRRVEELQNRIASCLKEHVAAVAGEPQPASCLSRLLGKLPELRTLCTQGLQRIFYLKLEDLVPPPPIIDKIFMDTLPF
# Summary of the method: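 Single-concentration SPR screen at 10.0 µM against Nur77-LBD; binding given as RU response.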
# HepG2 [8] = test: Upregulation of Nur77 expression in human HepG2 cells at 2 uM incubated for 6 hrs by Western blot analysis; format: functional, cell-based
# Summary of the method: (§3)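 HepG2, QGY-7703 and SMMC-7721 cells treated with the indicated concentrations for 6 h. HepG2 also given 2.0 µM over a time course. Lysis in RIPA with protease and phosphatase inhibitors; 40-80 µg protein by SDS-PAGE, nitrocellulose transfer. Membranes blocked with 5% milk, primary antibody overnight, HRP secondary, chemiluminescence. GAPDH as loading control.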
# HepG2 [9] = test: Induction of endoplasmic reticulum stress in human HepG2 cells transfected with shNur77 assessed as increase in PDI protein expression at 2 uM incubated for 6 hrs by confocal microsocopic analysis; format: functional, cell-based
# Summary of the method: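 HepG2, or HepG2 plus shNur77 HepG2, treated with 2.0 µM for 6 h, fixed in 4% paraformaldehyde 20 min, permeabilised 0.1% Triton X-100, blocked in 5% BSA, stained with PDI antibody and imaged by confocal fluorescence microscopy.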
# HepG2 [10] = test: Antitumor activity against human HepG2 cells xenografted in BALB/c mouse assessed as induction of ER stress by measuring increase in CHOP level in tumor tissue at 10 to 20 mg/kg/day, ip administered for 15 days by immunohistochemical analysis; format: functional, organism-based; details: dose 10-20 mg/kg/day, time 15.0 day; summary of the method: as §1
# HepG2 [11] = test: Disruption of mitochondrial membrane potential in human HepG2 cells transfected with shNur77 assessed as red fluorescence intensity at 2 uM incubated for 12 hrs by JC-1 staining based flow cytometry (reference value: 21319 units); format: functional
# HepG2 [12] = test: Induction of autophagy in human HepG2 cells assessed as LC3-II expression at 2 uM pretreated with ER stress inhibitor, 4-PBA for 2 hrs followed by incubation with compound for 12 hrs by Western blot analysis; format: functional, cell-based
# Summary of the method: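 HepG2 grown to confluence, pretreated 2 h with 2 mM 4-PBA, then exposed to test compound for a further 12 h; Western blot for PARP, cleaved caspase-3/-9, Bcl-2, Bax, Bip, EIF2a, TRB3 and LC3.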
# HepG2 [13] = test: Upregulation of Nur77 expression in human HepG2 cells at 2 uM measured after 1 to 6 hrs by western blot analysis; format: functional, cell-based; details: time 1-6 hrs; summary of the method: as §3
# [14] = target: T1, Nuclear receptor subfamily 4immunitygroup A member 1; test: Modulation of Nur77 in human HepG2 cells assessed as induction of Nur77 translocation into cytoplasm from nucleus by measuring decrease in protein expression in nucleus at 2 uM by western blot analysis; format: subcellular; details: filed as modulator, time 1-8 hrs, TDE = time-dependent effect
# Summary of the method: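 HepG2 given 2.0 µM for set times; cells swollen 10 min on ice in HEPES/NaCl/EDTA/CaCl2/MgCl2 buffer, 0.1% NP40 added, spun 15000 rpm 3 min at 4 °C giving cytoplasmic supernatant; pellet extracted in RIPA. Fractions blotted for Nur77, with PARP (nuclear) and tubulin (cytoplasmic) as loading controls.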
# QGY-7703 [15] = test: Induction of endoplasmic reticulum stress in human QGY-7703 cells assessed as increase in CHOP protein expression incubated for 12 hrs by Western blot analysis; format: functional, cell-based; details: dose 0.5-2 µM; summary of the method: as §2
# HepG2 [16] = test: Antiproliferative activity against human HepG2 cells assessed as reduction in cell viability at 2 uM by MTT assay; format: functional, cell-based; details: time 12-48 hrs, TDE = time-dependent effect
# Summary of the method: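 Cells treated with 2.0 µM over a time course; viability read by MTT. HepG2, SMMC-7721 kept in DMEM, QGY-7703 in RPMI 1640, with 10% FBS at 37 °C and 5% CO2.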
structure (smiles),measurement,setting,value
COc1cccc2c(Nc3ccc4[nH]c(C(=O)N/N=C/c5ccc(SC)cc5)cc4c3)cc(C)nc12,Activity,HepG2 [1],Active
same,Activity,SMMC-7721,Dose-dependent effect
same,IC50,QGY-7703 [2],890 nM
same,inhibition,HepG2 [3],Active
same,Activity,HepG2 [4],Dose-dependent effect
same,Activity,Mus musculus,Active
same,Activity,HepG2 [5],inactive
same,Activity,HepG2 [6],65%
same,Activity,[7],91.6 RU
same,Activity,HepG2 [8],Active
same,Activity,HepG2 [9],inactive
same,Activity,HepG2 [10],Active
same,Activity,HepG2 [11],18938 U
same,Activity,HepG2 [12],inactive
same,Activity,HepG2 [13],Active
same,Activity,[14],Tde
same,Activity,QGY-7703 [15],Dose-dependent effect
same,Activity,HepG2 [16],Tde
